Experimental data: ChEMBL document CHEMBL1126988, “Quinolone antibacterials containing the new 7-[3-(1-aminoethyl)-1- pyrrolidinyl] side chain: the effects of the 1-aminoethyl moiety and its stereochemical configurations on potency and in vivo efficacy” (J Med Chem, 1993)
Converted amounts (≈) assume the structure as drawn.

Columns and labels:
[1] = system: Staphylococcus aureus; assay: Minimum inhibitory concentration was evaluated in vitro against Staphylococcus aureus H 228; type: functional
Method in brief: (§1)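 Standard microtitration broth assay against a panel of 10 Gram-positive and Gram-negative organisms. MIC read in µg/mL and averaged over multiple experiments.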

[2] = system: Streptococcus pyogenes; assay: Minimum inhibitory concentration was evaluated in vitro against Streptococcus pyogenes C 203; type: functional; method in brief: as §1
[3] = system: Streptococcus pneumoniae; assay: Minimum inhibitory concentration was evaluated in vitro against Streptococcus pneumoniae SV-1; type: functional; method in brief: as §1
[4] = system: Klebsiella pneumoniae; assay: Minimum inhibitory concentration was evaluated in vitro against Klebsiella pneumoniae MGH2; type: functional; method in brief: as §1
[5] = system: Streptococcus pyogenes; assay: Antibacterial activity measured as mouse protection against Streptococcus pyogenes C 203 after subcutaneous administration; type: functional; conditions: for ED50: Streptococcus pyogenes, C 203, sc, read-out: PD50
[6] = target: DNA gyrase (Escherichia coli, UniProt P0AES4+P0AES6); assay: Inhibition against DNA gyrase; type: protein-complex assay
[7] = system: Pseudomonas aeruginosa; assay: Minimum inhibitory concentration was evaluated in vitro against Pseudomonas aeruginosa UI-18; type: functional; method in brief: as §1
[8] = system: Staphylococcus aureus; assay: Minimum inhibitory concentration was evaluated in vitro against Staphylococcus aureus UC 76; type: functional; method in brief: as §1
[9] = system: Providencia rettgeri; assay: Minimum inhibitory concentration was evaluated in vitro against Providencia rettgeri M1771; type: functional; method in brief: as §1
[10] = system: Streptococcus pyogenes; assay: Compounds were evaluated in vivo for antibacterial activity for mouse protection against Streptococcus pyogenes C 203 after oral administration; type: functional; conditions: for ED50: Streptococcus pyogenes, C 203, po, read-out: PD50
[11] = system: Enterococcus faecalis; assay: Minimum inhibitory concentration was evaluated in vitro against Enterococcus faecalis MGH-2; type: functional; method in brief: as §1
[12] = system: Enterobacter cloacae; assay: Minimum inhibitory concentration in vitro against Enterobacter cloacae MA 2646; type: functional
[13] = system: Escherichia coli; assay: Antibacterial activity against Escherichia coli Vogel after oral administration in mouse; type: functional; conditions: Escherichia coli, po; read-out: PD50
[14] = system: Escherichia coli; assay: Antibacterial activity against Escherichia coli Vogel after subcutaneous administration in mouse; type: functional; conditions: for ED50: Escherichia coli, sc, read-out: PD50
[15] = system: Escherichia coli; assay: Antibacterial activity in vitro against Escherichia coli Vogel; type: functional; method in brief: as §1
[16] = species: Mus musculus; assay: Compounds were evaluated for phototoxicity in mouse and phototoxicity no-effect dose was reported; type: functional
Method in brief: (§2)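 Depilated female CD-1 mice, five per dose plus controls. Animals are dosed orally and then exposed daily to UV-A (320–400 nm) for 3 h, for up to 4 days or until a definite positive response. Redness or erythema relative to controls, read 24 h after irradiation, counts as positive. Reported as the highest dose with no effect (mg/kg).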

[17] = Clonogenic cytotoxicity against hamster V-79 cells; type: functional, Cricetulus griseus, V79
Method in brief: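 Chinese hamster V-79 cells grown overnight, then drug-treated for 3 h at 37 °C. Medium is replaced with fresh medium and cells are incubated 5 days to allow colony formation. IC50 (µg/mL) is the concentration inhibiting colony formation by 50% relative to control.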

[18] = species: Mus musculus; assay: Compound was evaluated for phototoxicity no-effect dose in mouse; type: functional; method in brief: as §2
[19] = Staphylococcus aureus, read-out: MIC
[20] = Streptococcus pyogenes, read-out: MIC
[21] = Streptococcus pneumoniae, read-out: MIC
[22] = Klebsiella pneumoniae, read-out: MIC
[23] = Pseudomonas aeruginosa, read-out: MIC
[24] = Providencia rettgeri, read-out: MIC
[25] = Enterococcus faecalis, read-out: MIC
[26] = Enterobacter cloacae, read-out: MIC
[27] = Escherichia coli, read-out: MIC

Compound	MIC [1, 19]	MIC [2, 20]	MIC [3, 21]	MIC [4, 22]	ED50 [5]	IC50 [6]	MIC [7, 23]	MIC [8, 19]	MIC [9, 24]	ED50 [10]	MIC [11, 25]	MIC [12, 26]	ED50 [13]	ED50 [14]	MIC [15, 27]	MIC [1]	MIC [2]	MIC [3]	PD50 [10]	MIC [11]	other results
CC1(CN)CCN(c2nc3c(cc2F)c(=O)c(C(=O)O)cn3C2CC2)C1 (stereo not given)	0.025 µg/mL (≈ 0.0694 µM)	0.05 µg/mL (≈ 0.139 µM)	0.025 µg/mL (≈ 0.0694 µM)	0.1 µg/mL (≈ 0.277 µM)	2 mg/kg	13900 nM	0.8 µg/mL (≈ 2.22 µM)	0.006 µg/mL (≈ 0.0166 µM)	0.4 µg/mL (≈ 1.11 µM)	6 mg/kg	0.05 µg/mL (≈ 0.139 µM)	0.1 µg/mL (≈ 0.277 µM)	10 mg/kg	2 mg/kg	0.2 µg/mL (≈ 0.555 µM)	–	–	–	–	–	–
NC1CCN(c2cc3c(cc2F)c(=O)c(C(=O)O)cn3C2CC2)C1 (stereo not given)	0.2 µg/mL (≈ 0.604 µM)	0.1 µg/mL (≈ 0.302 µM)	–	0.05 µg/mL (≈ 0.151 µM)	–	754 nM	–	0.025 µg/mL (≈ 0.0754 µM)	–	–	0.1 µg/mL (≈ 0.302 µM)	0.025 µg/mL (≈ 0.0754 µM)	3 mg/kg	–	–	–	–	–	–	–	–
NCC1CCN(c2nc3c(cc2F)c(=O)c(C(=O)O)cn3C2CC2)C1 (stereo not given)	0.1 µg/mL (≈ 0.289 µM)	0.025 µg/mL (≈ 0.0722 µM)	0.1 µg/mL (≈ 0.289 µM)	0.1 µg/mL (≈ 0.289 µM)	4 mg/kg	2170 nM	0.2 µg/mL (≈ 0.577 µM)	0.003 µg/mL (≈ 0.00866 µM)	0.4 µg/mL (≈ 1.15 µM)	39 mg/kg	0.025 µg/mL (≈ 0.0722 µM)	0.1 µg/mL (≈ 0.289 µM)	17 mg/kg	1 mg/kg	0.05 µg/mL (≈ 0.144 µM)	–	–	–	–	–	–
CCN[C@H](C)[C@H]1CCN(c2c(F)cc3c(=O)c(C(=O)O)cn(C4CC4)c3c2C(F)(F)F)C1 (racemic)	0.05 µg/mL (≈ 0.11 µM)	0.025 µg/mL (≈ 0.0549 µM)	0.013 µg/mL (≈ 0.0285 µM)	1.6 µg/mL (≈ 3.51 µM)	0.5 mg/kg	1930 nM	6.3 µg/mL (≈ 13.8 µM)	0.013 µg/mL (≈ 0.0285 µM)	1.6 µg/mL (≈ 3.51 µM)	0.7 mg/kg	0.1 µg/mL (≈ 0.22 µM)	0.4 µg/mL (≈ 0.878 µM)	5 mg/kg	3 mg/kg	0.8 µg/mL (≈ 1.76 µM)	–	–	–	–	–	–
CN[C@H](C)[C@H]1CCN(c2cc3c(cc2F)c(=O)c(C(=O)O)cn3C2CC2)C1 (mixture of isomers)	–	–	–	–	–	–	–	–	–	–	–	–	7 mg/kg	1 mg/kg	–	0.2 µg/mL	0.05 µg/mL	0.05 µg/mL	7 mg/kg	0.1 µg/mL	Phototoxicity [16]: 100 mg/kg; Cytotoxicity [17]: 180 µg/mL; MIC [4]: 0.4 µg/mL; PD50 [5]: 1 mg/kg; MIC [7]: 1.6 µg/mL; MIC [8]: 0.05 µg/mL; MIC [9]: 0.8 µg/mL; MIC [12]: 0.2 µg/mL; MIC [15]: 0.2 µg/mL
C[C@@H](N)[C@H]1CCN(c2cc3c(cc2F)c(=O)c(C(=O)O)cn3C2CC2)C1 (racemic)	–	–	–	–	–	1390 nM	–	0.025 µg/mL (≈ 0.0696 µM)	–	–	–	–	47 mg/kg	1 mg/kg	–	0.05 µg/mL (≈ 0.139 µM)	0.003 µg/mL (≈ 0.00835 µM)	0.013 µg/mL (≈ 0.0362 µM)	11 mg/kg	0.025 µg/mL (≈ 0.0696 µM)	MIC [4]: 0.1 µg/mL (≈ 0.278 µM); PD50 [5]: 1 mg/kg; MIC [7]: 0.4 µg/mL (≈ 1.11 µM); MIC [9]: 0.2 µg/mL (≈ 0.556 µM); MIC [12]: 0.05 µg/mL (≈ 0.139 µM); MIC [15]: 0.05 µg/mL (≈ 0.139 µM)
NCC1CCN(c2cc3c(cc2F)c(=O)c(C(=O)O)cn3C2CC2)C1 (stereo not given)	0.05 µg/mL (≈ 0.145 µM)	0.013 µg/mL (≈ 0.0376 µM)	0.013 µg/mL (≈ 0.0376 µM)	0.1 µg/mL (≈ 0.29 µM)	4 mg/kg	1450 nM	0.8 µg/mL (≈ 2.32 µM)	0.006 µg/mL (≈ 0.0174 µM)	0.2 µg/mL (≈ 0.579 µM)	> 100 mg/kg	0.05 µg/mL (≈ 0.145 µM)	0.1 µg/mL (≈ 0.29 µM)	> 100 mg/kg	2 mg/kg	0.05 µg/mL (≈ 0.145 µM)	–	–	–	–	–	–
C[C@@H](N)[C@H]1CCN(c2nc3c(cc2F)c(=O)c(C(=O)O)cn3C2CC2)C1 (racemic)	–	–	–	0.1 µg/mL (≈ 0.277 µM)	5 mg/kg	6940 nM	0.8 µg/mL (≈ 2.22 µM)	–	0.2 µg/mL (≈ 0.555 µM)	–	–	0.05 µg/mL (≈ 0.139 µM)	–	–	0.05 µg/mL (≈ 0.139 µM)	0.2 µg/mL (≈ 0.555 µM)	0.05 µg/mL (≈ 0.139 µM)	0.05 µg/mL (≈ 0.139 µM)	15 mg/kg	0.1 µg/mL (≈ 0.277 µM)	Cytotoxicity [17]: 84 µg/mL; MIC [8]: 0.025 µg/mL (≈ 0.0694 µM); Dose [18]: >100 mg/kg; PD50 [14]: 1 mg/kg
